Test results reported in ChEMBL document CHEMBL1165950, “Design and synthesis of new potent anticancer pyrazoles with high FLT3 kinase inhibitory selectivity” (Bioorg Med Chem, 2010).

Legend:
Assay type in all cases: functional
Malme-3M = assay: Cytotoxicity against human MALME-3M cells assessed as cell growth at 1 uM after 48 hrs by sulforhodamine B assay; conditions: read-out: Activity
K562 = assay: Cytotoxicity against human K562 cells assessed as cell growth at 0.001 uM after 48 hrs by sulforhodamine B assay; conditions: K562, 48 h, read-out: Activity
EKVX [1] = assay: Growth inhibition of human EKVX cells after 48 hrs by sulforhodamine B assay
Outline: (§1)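 NCI five-dose SRB assay in RPMI 1640 with 5% FBS and 2 mM L-glutamine. Cells were preincubated 24 h, then exposed 48 h at 37 °C to five concentrations (10-fold or half-log serial dilutions from DMSO stocks). TCA fixation, SRB staining, and absorbance at 515 nm followed. IC50 was taken where [(Ti−Tz)/(C−Tz)]×100 = 50, with Tz as time-zero cell density.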

SNB-19 [2] = assay: Cytotoxicity against human SNB19 cells assessed as cell growth at 0.01 uM after 48 hrs by sulforhodamine B assay; conditions: SNB-19, 48 h, read-out: Activity
HCC 2998 = assay: Cytotoxicity against human HCC2998 cells assessed as cell growth at 0.01 uM after 48 hrs by sulforhodamine B assay; conditions: HCC 2998, 48 h, read-out: Activity
M14 [3] = assay: Cytotoxicity against human M14 cells assessed as cell growth at 0.001 uM after 48 hrs by sulforhodamine B assay; conditions: M14, 48 h, read-out: Activity
EKVX [4] = assay: Cytotoxicity against human EKVX cells assessed as cell growth at 10 uM; conditions: read-out: Activity
Outline: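 Single-dose NCI-60 screen at 10 µM. Cells were grown in RPMI 1640 with 5% FBS and 2 mM L-glutamine, then treated for 48 h at 37 °C. Protein was measured by SRB staining with absorbance at 515 nm. Percentage growth was recorded, and inhibition percentage was calculated as 100 minus growth percentage.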

NCI/ADR-RES [5] = assay: Cytotoxicity against human NCI/ADR-RES cells assessed as cell growth at 10 uM; conditions: read-out: Activity
Outline: (§2)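 NCI-60 screen: cells grown in RPMI 1640 with 5% FBS and 2 mM L-glutamine, plated at 5000–40,000 cells/well according to doubling time, and preincubated 24 h at 37 °C, 5% CO2. The single 10 µM dose (DMSO stock) was added, then incubated 48 h. Cells were TCA-fixed and stained with 0.4% SRB, read at 515 nm, and growth % calculated against time-zero and control plates.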

LOX IMVI = assay: Cytotoxicity against human LOXIMVI cells assessed as cell growth at 10 uM; conditions: read-out: Activity; outline: as §2
OVCAR-4 = assay: Cytotoxicity against human OVCAR4 cells assessed as cell growth at 1 uM after 48 hrs by sulforhodamine B assay; conditions: OVCAR-4, 48 h, read-out: Activity
A498 [6] = assay: Cytotoxicity against human A498 cells assessed as cell growth at 0.001 uM after 48 hrs by sulforhodamine B assay; conditions: A498, 48 h, read-out: Activity
Outline: (§3)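 NCI-60 five-dose screen. Cells were grown in RPMI 1640 with 5% FBS and 2 mM L-glutamine, plated at 5000–40,000 cells/well and preincubated for 24 h. Time-zero plates were TCA-fixed. DMSO-solubilized drug was added at five concentrations (10-fold or ½-log serial dilutions) for 48 h at 37 °C, 5% CO2. Cells were TCA-fixed, stained with 0.4% SRB and read at 515 nm. Percent growth used time-zero, control and test absorbances.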

HT-29 = assay: Cytotoxicity against human HT-29 cells assessed as cell growth at 0.01 uM after 48 hrs by sulforhodamine B assay; conditions: HT-29, 48 h, read-out: Activity
MOLT-4 [7] = assay: Cytotoxicity against human MOLT4 cells assessed as cell growth at 1 uM after 48 hrs by sulforhodamine B assay; conditions: MOLT-4, 48 h, read-out: Activity
OVCAR-8 [8] = assay: Cytotoxicity against human OVCAR8 cells assessed as cell growth at 10 uM; conditions: read-out: Activity; outline: as §2
NCI-H322M = assay: Cytotoxicity against human NCI-H322M cells assessed as cell growth at 10 uM; conditions: read-out: Activity; outline: as §2
SN12C = assay: Growth inhibition of human SN12C cells after 48 hrs by sulforhodamine B assay
Outline: (§4)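 NCI 60-cell screen, five-dose mode. Cells grown in RPMI 1640 with 5% FBS and 2 mM L-glutamine and plated at 5000-40,000 cells/well according to doubling time. After 24 h preincubation, a Tz plate was TCA-fixed. Five concentrations (10-fold or 1/2 log dilutions) were applied for 48 h at 37 °C. SRB staining read at 515 nm. IC50 taken from [(Ti-Tz)/(C-Tz)]×100 = 50.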

MCF7 = assay: Cytotoxicity against human MCF7 cells assessed as cell growth at 0.01 uM after 48 hrs by sulforhodamine B assay; conditions: MCF7, 48 h, read-out: Activity
A498 [9] = assay: Growth inhibition of human A498 cells after 48 hrs by sulforhodamine B assay; conditions: A498, 48 h; outline: as §1
COLO 205 = assay: Cytotoxicity against human COLO205 cells assessed as cell growth at 1 uM after 48 hrs by sulforhodamine B assay; conditions: COLO 205, 48 h, read-out: Activity; outline: as §3
UACC-62 = assay: Cytotoxicity against human UACC62 cells assessed as cell growth at 10 uM after 48 hrs by sulforhodamine B assay; conditions: UACC-62, 48 h, read-out: Activity
SNB-19 [10] = assay: Cytotoxicity against human SNB19 cells assessed as cell growth at 100 nM after 48 hrs by sulforhodamine B assay; conditions: SNB-19, 48 h, read-out: Activity
[11] = Growth inhibition of human Hs 578T cells after 48 hrs by sulforhodamine B assay; outline: as §4
RXF 393 = assay: Cytotoxicity against human RXF393 cells assessed as cell growth at 10 uM; conditions: read-out: Activity; outline: as §2
NCI/ADR-RES [12] = assay: Cytotoxicity against human NCI/ADR-RES cells assessed as cell growth at 0.01 uM after 48 hrs by sulforhodamine B assay; conditions: read-out: Activity
MOLT-4 [13] = assay: Cytotoxicity against human MOLT4 cells assessed as cell growth at 0.001 uM after 48 hrs by sulforhodamine B assay; conditions: MOLT-4, 48 h, read-out: Activity
BT-549 = assay: Cytotoxicity against human BT549 cells assessed as cell growth at 0.01 uM after 48 hrs by sulforhodamine B assay; conditions: BT-549, 48 h, read-out: Activity; outline: as §3
SW-620 = assay: Growth inhibition of human SW620 cells after 48 hrs by sulforhodamine B assay; conditions: SW-620, 48 h; outline: as §4
M14 [14] = assay: Cytotoxicity against human M14 cells assessed as cell growth at 1 uM after 48 hrs by sulforhodamine B assay; conditions: M14, 48 h, read-out: Activity
OVCAR-8 [15] = assay: Cytotoxicity against human OVCAR8 cells assessed as cell growth at 0.01 uM after 48 hrs by sulforhodamine B assay; conditions: OVCAR-8, 48 h, read-out: Activity
[16] = read-out: LC50 (the source's name)

SMILES: COc1cc(C)cc(-c2nn(CC#N)cc2-c2ccc(-c3cccc(C(C)=O)c3)nc2)c1
- growth at 1 µM (Malme-3M): 38%
- growth at 0.001 µM (K562): 82%
- GI50 (EKVX [1]): 3.98 µM
- TGI (EKVX [1]): 50.7 µM
- CC50 (EKVX [1]; [16]): > 100 µM
- growth at 0.01 µM (SNB-19 [2]): 102%
- growth at 0.01 µM (HCC 2998): 87%
- growth at 0.001 µM (M14 [3]): 94%
- growth at 10 µM (EKVX [4]): 51.6%
- growth at 10 µM (NCI/ADR-RES [5]): -25.8%
- growth at 10 µM (LOX IMVI): 25.4%
- growth at 1 µM (OVCAR-4): 19%
- growth at 0.001 µM (A498 [6]): 76%
- growth at 0.01 µM (HT-29): 93%
- growth at 1 µM (MOLT-4 [7]): 19%
- growth at 10 µM (OVCAR-8 [8]): 31.4%
- growth at 10 µM (NCI-H322M): 64.8%
- GI50 (SN12C): 6.08 µM
- LC50 (SN12C): > 100 µM
- TGI (SN12C): > 100 µM
- growth at 0.01 µM (MCF7): 97%
- GI50 (A498 [9]): 1.08 µM
- LC50 (A498 [9]): 72.5 µM
- TGI (A498 [9]): 5.14 µM
- growth at 1 µM (COLO 205): -55%
- growth at 10 µM (UACC-62): 25%
- growth at 0.1 µM (SNB-19 [10]): 99%
- GI50 [11]: 1.28 µM
- TGI [11]: 3.87 µM
- CC50 [11, 16]: 31.2 µM
- growth at 10 µM (RXF 393): -51%
- growth at 0.01 µM (NCI/ADR-RES [12]): 91%
- growth at 0.001 µM (MOLT-4 [13]): 97%
- growth at 0.01 µM (BT-549): 90%
- GI50 (SW-620): 1.3 µM
- TGI (SW-620): 19.3 µM
- CC50 (SW-620; [16]): > 100 µM
- growth at 1 µM (M14 [14]): -53%
- growth at 0.01 µM (OVCAR-8 [15]): 88%
